Source: ChEMBL document CHEMBL4130355, “Development of a series of novel 4-anlinoquinazoline derivatives possessing quinazoline skeleton: Design, synthesis, EGFR kinase inhibitory efficacy, and evaluation of anticancer activities in vitro” (Eur J Med Chem, 2017)
Calls of active or inactive are those of the source. The calls are words filed in the database; no cut-off is given here.

Key:
[1] = tested on: A549; assay: Antiproliferative activity against human A549 cells at 0.1 uM after 24 hrs by MTT assay relative to control; format: functional
How it was run: (§1)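 MTT assay in triplicate wells. Cells (2 × 10^3/well) were attached 24 h, then treated at 0.1, 1, 10, 50 or 100 µM for 24, 48 or 72 h. MTT added for 4 h, SDS solubilisation, absorbance at 570/650 nm. Inhibition = 1 − (OD treated − blank)/(OD control − blank). Reported as mean ± SD of three independent experiments.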

[2] = tested on: HepG2; assay: Antiproliferative activity against human HepG2 cells at 10 uM after 72 hrs by MTT assay realtive to control; format: functional; how it was run: as §1
[3] = tested on: HepG2; assay: Antiproliferative activity against human HepG2 cells at 50 uM after 48 hrs by MTT assay realtive to control; format: functional; how it was run: as §1
[4] = tested on: A549; assay: Antiproliferative activity against human A549 cells at 100 uM after 24 hrs by MTT assay relative to control; format: functional; how it was run: as §1
[5] = tested on: A549; assay: Antiproliferative activity against human A549 cells at 100 uM after 48 hrs by MTT assay relative to control; format: functional; how it was run: as §1
[6] = tested on: HepG2; assay: Antiproliferative activity against human HepG2 cells after 48 hrs by MTT assay; format: functional, cell-based; conditions: HepG2, 48 h
How it was run: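 MTT read-out. Cells seeded at 2 × 10^3/well, attached 24 h at 37 °C in 5% CO2, then exposed to 0.1–100 µM for 24, 48 or 72 h. MTT for 4 h, formazan dissolved in 10% SDS/NH4Cl for 10 h, absorbance at 570 nm corrected at 650 nm. % inhibition computed against untreated and blank wells. IC50 is the mean of at least three independent experiments.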

[7] = tested on: HepG2; assay: Cell cycle arrest in human HepG2 assessed as accumulation at S phase at 5 uM after 48 hrs by propidium iodide-staining based flow cytometry (reference value: 21.46%); format: functional
How it was run: (§2)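 HepG2 cells at 5.0 × 10^5/well were grown 24 h, then treated at 0, 2.5, 5.0 or 10.0 µM for 48 h alongside medium-only wells. Cells fixed in 70% ice-cold ethanol for ≥24 h, treated with RNase A at 37 °C for 30 min, then stained with propidium iodide for 30 min at 4 °C in the dark. DNA content read by flow cytometry. Average of at least three experiments.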

[8] = tested on: HepG2; assay: Cell cycle arrest in human HepG2 assessed as accumulation at S phase at 10 uM after 48 hrs by propidium iodide-staining based flow cytometry (reference value: 21.46%); format: functional; how it was run: as §2
[9] = tested on: HepG2; assay: Induction of apoptosis in human HepG2 cells assessed as early apoptotic cells at 10 uM after 48 hrs by Annexin V-FITC/propidium iodide double staining-based flow cytometry (reference value: 8.7%); format: functional
[10] = tested on: HepG2; assay: Induction of apoptosis in human HepG2 cells assessed as budded nuclei formation at 2.5 to 20 uM after 48 hrs by Hoechst 33342/propidium iodide double staining based laser scanning confocal microscopy; format: functional, cell-based
How it was run: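 HepG2 plated at 5.0 × 10^4 cells/well in DMEM with 10% FBS, 24 h at 37 °C, then treated 48 h (2.5–20 µM). After two ice-cold PBS washes, cells were stained with Hoechst 33342/PI mixed 1:1 for 30 min at 37 °C in the dark, washed three times, and imaged by laser scanning confocal microscopy at 200×.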

[11] = tested on: HepG2; assay: Induction of mitochondrial membrane potential loss in human HepG2 cells assessed as mitochondrial membrane potential levels at 20 uM after 48 hrs by rhodamine-123 dye based FACS analysis (reference value: 90.4%); format: functional
[12] = tested on: HepG2; assay: Induction of apoptosis in human HepG2 cells assessed as intracellular free Ca2+ levels at 20 uM after 48 hrs by FL1 channel/FACS analysis (reference value: 14.2%); format: functional
How it was run: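 HepG2 seeded at 5.0 × 10^5 cells/mL, 24 h at 37 °C in 5% CO2, then treated 48 h (2.5–20 µM). Harvested cells were washed in ice-cold PBS and loaded with 4 µM Fluo-3/AM for 30 min. After trypsinizing, they were washed twice and resuspended in HEPES, and fluorescence was measured in the FL-1 channel by flow cytometry. Values are averages of at least three independent experiments.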

[13] = tested on: HepG2; assay: Cell cycle arrest in human HepG2 assessed as decrease in cell levels at G0/G1 phase after 48 hrs by propidium iodide-staining based flow cytometry; format: functional; how it was run: as §2

For `COc1cc2c(Nc3ccc(C#N)cc3)ncnc2cc1OCCCN1CCC(c2ccccc2)CC1`, the Activity [1] was 0.8%, the Activity [2] was 63.6% and the Activity [3] was 108%. For the same molecule, the Activity [4] was 91.8%, the Activity [5] was 91.4% and the IC50 [6] was 9.56 µM. For the same molecule, the Activity [7] was 25.1%, the Activity [8] was 29.72% and the Activity [9] was 98.6%. For the same molecule, the Activity [10] was “Active”, the Activity [11] was 55.9% and the Activity [12] was 52.7%. For the same molecule, the Activity [13] was “Dose-dependent effect”.
